Screening results as filed in PubChem.
Hits are enriched below; roughly 12% of the tested compounds scored in any of these assays.
RAM inhibit – inhibitors of the yeast RAM network | S. cerevisiae dse1pr::URA3 reporter, 5-FOA growth OD615, 2 d; analog-sensitive cbk1-as2 kinase mutant strain | inhibition, % at 50 µM | 190,000 tested, 1.8% active | AID 868;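 active = inhibition above a set limit, 3 SD over mean compound inhibition, cut at about 8.4% in these data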;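 also: inhibition rescues growth on 5-FOA so higher OD means more RAM inhibition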
ABCG2 inh – blocks JC-1 efflux by human ABCG2 transporter | Q9UNQ0 | IgMXP3 cells, flow cytometry | inhibition, % at 6.6 µM | 190,000 tested, 0.1% active;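 active = inhibition above 80%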
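test system = two drug-resistant human cell lines, ABCG2 and ABCB1 | amount = 3 million cells/mL final, two lines in 1:1 ratio | reagent = JC-1 transporter substrate | doses = one concentration, 6.6 µM final | incubation = 10 min at 25 °C | signal = flow cytometric JC-1 green MFI at 530 nm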
ABCB1 inh – blocks JC-1 efflux by human ABCB1 transporter | P08183 | CCRF-Adr cells, flow cytometry | inhibition, % at 6.6 µM | 190,000 tested, 0.067% active; in the data active = inhibition above about 40%;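 also: higher value means more JC-1 retained so stronger ABCB1 efflux block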
WT yeast gro inh – growth inhibition of WT yeast, mitochondrial fusion screen; 190,000 tested, 2.1% active; inhibition, % at 10 µM; mitochondrial fusion phenotypic screen, WT strain; AID 1362; in the data active = inhibition above about 58%; tested in S. cerevisiae
L major viab – reduces viability of Leishmania major promastigotes. resazurin fluorescence viability. inhibition, % at 10 µM. 200,000 tested, 9% active. AID 1063; in the data active = inhibition above about 50%;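 also: promastigotes grown with compound for 44 hours at 28 °C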
Of the large screens only hits and unclear results are named; the others gave an inactive call.

CC(C)CC(NC(=O)OC(C)(C)C)c1cn([C@@H](Cc2ccc(O)cc2)C(=O)N2CCN(C(=O)OC(C)(C)C)CC2)nn1 (some centres not stated)	none
COCCn1c(-c2ccc(OC)cc2)nc2ccccc21	L major viab 56.0
Cc1ccccc1Nc1nc(N)nc(CN(C)Cc2ccccc2Cl)n1	L major viab 51
COc1ccccc1NC(=O)COC(=O)c1ccccc1C(=O)N1CCN(c2ccccc2)CC1	none
CCCN1CCCc2cc(CN)ccc21	L major viab 100.0
CC(=O)NC(Cc1cccc(C)c1)C(=O)NC1CCN(C(=O)c2ccc([N+](=O)[O-])cc2)CC1 (configuration not stated)	none
O=C(CSc1nc2[nH]ncc2c(=O)n1-c1ccccc1)NCCc1ccccc1	none
CCOC(=O)c1sc2ncn(C(CC)C(=O)OCC)c(=O)c2c1C (configuration not stated)	L major viab 99.1
Cc1ccc(NC(=O)C(Nc2cccc(C)c2)c2ccccc2)cc1 (configuration not stated)	WT yeast gro inh 70.4, L major viab 59.1
Cc1onc(-c2c(Cl)cccc2Cl)c1C(=O)N/N=C(\N)COc1ccc(Cl)cc1	L major viab 97
Cc1ccccc1-c1ccc(=O)n(CC(=O)Nc2ccc(S(=O)(=O)N(C)C)cc2)n1	RAM inhibit 8.9
Cc1ccc(OCC(=O)N2CCC(N3CCCCCC3)CC2)cc1	L major viab 87
Cc1ccc(CSC2=NCCN2C(=O)c2ccc(S(=O)(=O)N(C)C)cc2)cc1	none
CCOC(=O)C1CCCn2c1nc1sc3c(c1c2=O)CCCC3 (configuration not stated)	none
CCc1ccc(OCCNC(=O)c2ccccc2SCc2ccccc2)cc1	RAM inhibit 8.8
CC(C)OC(=O)CSc1nnc(-c2ccccc2)n1N	none
O=C(c1ccco1)N1CCN(C(=O)c2ccccc2NS(=O)(=O)c2ccc(F)cc2)CC1	none
O=C(COc1ccc(Cl)cc1Cl)OCC(=O)N1CCCc2ccccc21	none
CCN(CCNC(=O)C1CCCN(Cc2nc(-c3ccc(OC)cc3)oc2C)C1)c1ccccc1 (configuration not stated)	L major viab 51
COc1ccc(N2CCN(C(c3ccccc3)c3nnnn3Cc3ccc(F)cc3)CC2)cc1 (configuration not stated)	L major viab 66.1
CCOC(=O)c1sc(NC(=O)CSc2n[nH]c(-c3ccncc3)n2)c(C#N)c1C	none
CCNc1nc(N2CCCC2)nc(N2CCCC2)n1	L major viab 73
CCOc1ccccc1N(C(=O)c1ccco1)C(C(=O)NC1CCCC1)c1cccnc1 (configuration not stated)	none
Cc1ccc(-c2csc(NC(=O)C3=NN(c4ccccc4)C(=O)CC3)n2)cc1	none
Fc1ccc(NC(=S)N2CCCC2)cc1	none (no result: RAM inhibit, ABCG2 inh, ABCB1 inh, WT yeast gro inh)
Cc1[nH]n2c(=O)c3c(nc2c1-c1ccccc1)CCC3	none
Cc1cc(C)n2c(=O)c3ccc(Cl)cc3nc2c1C#N	none
Cc1cccc(C)c1Nc1ncnc(N)c1[N+](=O)[O-]	none
O=C(Cc1cccs1)Nc1nc(-c2ccc(F)cc2F)cs1	L major viab 98
COC(=O)C1=C(C)N(C)C(C)=C(C(=O)OC)C1c1ccncc1	none
COc1cc(-c2nc(C)c(C(C)=O)n2O)ccc1OCC(=O)Nc1ccc(Cl)cc1	none
O=C(c1ccccc1)C1Oc2ccccc2C2CC(c3cccs3)=NN12 (configuration not stated)	L major viab 65
Cc1cc(S(=O)(=O)NCC(C)C)ccc1OCC(=O)NCC1CCCO1 (configuration not stated)	L major viab 59
Cc1[nH]c2ccccc2c1CN1CCc2ccccc2C1	L major viab 99.8
CCCN1C(=O)/C(=C/c2nc3ccccc3c(=O)[nH]2)c2ccccc21	L major viab 100
COc1cc(OC)c(OC)cc1/C=N/NC(=S)NCC1CCCO1 (configuration not stated)	none
Cc1nc2c(-c3ccc(F)cc3)c(C)nn2c(C)c1CCC(=O)N1CCC(Cc2ccccc2)CC1	WT yeast gro inh 65
O=C(Nc1nccs1)c1c(O)c2cccc3c2n(c1=O)CCC3	L major viab 96
CCOC(=O)C1=C(C)N=c2s/c(=C3/C(=O)Nc4ccccc43)c(=O)n2C1c1ccc(C)cc1 (configuration not stated)	L major viab 54
CC1CCN(CCCNC(=O)c2ccc(Cn3c(=S)[nH]c4ccc(Br)cc4c3=O)cc2)CC1	L major viab 98.9
COc1ccc(NC(=S)NCCN2CCC(C)CC2)cc1Cl	L major viab 69
C=CCC1(N(C(C)=O)c2ccccc2)CCCCC1	none
CCc1ccc(NC(=O)C(CC)c2ccccc2)cc1 (configuration not stated)	none
O=C(Nc1nc2c(s1)CN(Cc1ccccc1)CC2)c1c(F)cccc1F	none
O=C(CCN1CCc2ccccc21)c1ccc2c(c1)OCCO2	none
CC(=O)C1=C(c2cccc([N+](=O)[O-])c2)N(C(C)=O)n2c(C)nnc2S1	WT yeast gro inh 59.5
O=C(N/N=C\c1ccco1)Nc1cccc(Cl)c1	L major viab 63 (no result: ABCG2 inh, ABCB1 inh)
Cc1c(N=C2SCC(=O)N2/N=C\c2ccc(Br)cc2)c(=O)n(-c2ccccc2)n1C	L major viab 76
COc1cc(NC(=O)CSc2nnc3c(C)cc4c(C)ccc(C)c4n23)c(C(=O)O)cc1OC	none
O=C(Nc1nc2ccccc2[nH]1)c1ccc(F)cc1	none
Nc1nonc1-n1nnc(C(=O)N/N=C/c2ccc(Br)cc2)c1CSC1=NCCS1	none
Cc1n[nH]c(=O)nc1Nc1ccc(O)cc1	none
Cc1ccc(S(=O)(=O)N(CC(=O)N2CCC(C)CC2)Cc2ccccc2F)cc1	L major viab 82.0
CCc1ccccc1NC(=O)Cn1nc(C(F)(F)F)cc1C1CC1	none
Cc1ccc(C)c(NC(=S)N(Cc2ccc(Cl)cc2)Cc2ccc(C(=O)O)cc2)c1	none
CCCCc1ccc(NC(=O)COc2ccc(C(=O)Nc3ccccc3OCC)cc2)cc1	RAM inhibit 8.7
CC1CCCCN1Cc1nc2c(c(=O)n(C)c(=O)n2C)n1Cc1cccc2ccccc12 (configuration not stated)	none (no result: RAM inhibit, ABCG2 inh, ABCB1 inh, L major viab)
Cc1ccc(CNC(=O)c2cnccn2)cc1	none
CCOC(=O)c1c(NC(=O)CC2SC(N)=NC2=O)sc2c1CCCC2 (configuration not stated)	none
COc1cc(/C=C2\SC(c3ccc(C)cc3)=NC2=O)ccc1O	L major viab 100
Cc1ccc(Nc2nc(N)nc(CN3CCc4ccccc4C3)n2)cc1	none
COc1ccc(N(CC(=O)Nc2cccc(OC)c2)S(=O)(=O)c2c(C)nn(C)c2C)cc1	L major viab 57
CC1=NN(C(N)=S)C(=O)C1N=Nc1ccc(O)cc1 (configuration not stated)	L major viab 57.8
O=C(c1ccc([N+](=O)[O-])cc1)N1CCSC1c1ccc(Br)cc1 (configuration not stated)	none
O=C1Nc2ccccc2C1(O)C/C(=N/O)c1ccccc1 (configuration not stated)	none
CC(=O)OCCNc1cc(SC(C)C)c2nonc2c1[N+](=O)[O-]	none
COc1ccc(N2CCN(C(=S)Nc3cccc(C)c3C)CC2)cc1	RAM inhibit 10
C(=C1/CCCC2=C1Nc1ncnn1C2c1ccccc1)/c1ccccc1 (configuration not stated)	L major viab 100.5
c1cncc(C(c2nnnn2C2CCCCC2)N2CCCCC2)c1 (configuration not stated)	none
CCOC(=O)CSc1ccc(S(=O)(=O)N2CCCCC2)cc1[N+](=O)[O-]	RAM inhibit 8.7
